Bioassay records: PubChem, several laboratories
bCat nuc transl – modulators of beta-catenin nuclear translocation; HeLa beta-catenin nuclear translocation, immunofluorescence imaging; nuclear translocation activity, % at 5 µM; 190,000 compounds, 0.3% hits; AID 1665;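 active = nuclear translocation activity above 50% at 5 µM, with a well cell count of 50 or more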;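 also: per-cell ratio of nuclear to cytoplasmic median beta-catenin stain intensity; plate controls were DMSO negative control for no effect and GSK-3 inhibitor IX positive control for full effect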
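Technique: fluorescence imaging of beta-catenin antibody stain plus DAPI / Material: human HeLa cell line / Incubation: compound treatment 24 h, 37°C, 5% CO2 / Read-out basis: % activation of per-cell nuclear versus cytoplasmic median beta-catenin signal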
BaF3 parental – reduces parental Ba/F3 cell viability, JAK2V617F counter-screen; CellTiter-Glo ATP luminescence; inhibition, % at 5.6 µM; 220,000 compounds, 1.1% hits; AID 1486;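 active = inhibition above a per-campaign cutoff, the mean inhibition of all tested compounds plus 3 SD, cut at about 27% in these data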;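 also: 0% = DMSO wells and 100% = JAK Inhibitor I control wells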
MT stabilize HCS – microtubule stabilization, imaging screen | HeLa tubulin immunostaining HCS, 24 h; share of cells brighter than vehicle mean+2SD | 200,000 compounds, 0.83% hits | % tubulin-high responders, % at 10 µM;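 active = plate Z-score above 3 for both tubulin-high and condensed-nucleus cell shares, with cell loss under 80%, at 10 µM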;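 also: anti alpha tubulin signal scored within the nucleus-defined area of each cell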
APP 5UTR inh – APP translation inhibition; SH-SY5Y APP 5'UTR-luciferase reporter, luminescence; inhibition, % at 2 µM; 190,000 compounds, 0.82% hits; AID 1285;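 active = inhibition above a set limit, derived from the sample mean plus 3 SD, cut at about 45% in these data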
IEC-6 cytotox – kills IEC-6 intestinal cells in KLF5 counter-screen; inhibition, % at 5 µM; 290,000 compounds, 0.78% hits; AID 1825; IEC-6 cytotoxicity, luminescence viability; in the data active = inhibition above about 22%;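 also: 0% = plate median of test compound wells and 100% = cytotoxic reference compound wells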
Ba/F3 V617F tox – reduce viability of Ba/F3 cells dependent on JAK2V617F. Ba/F3 EpoR-JAK2V617F viability, ATP luminescence. inhibition, % at 5.6 µM. 220,000 compounds, 1.1% hits;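 active = inhibition above the campaign mean plus 3 SD over all tested compounds, cut at about 24% in these data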;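 also: cytokine-independent growth of Ba/F3 cells driven by EpoR plus mutant JAK2; 0% = DMSO-treated cells and 100% = JAK inhibitor I control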
* hit, by the source's call; . = no result given. Most compounds without a hit are left out; they make up all but 2.2% or so of the library.

SMILES	bCat nuc transl	BaF3 parental	MT stabilize HCS	APP 5UTR inh	IEC-6 cytotox	Ba/F3 V617F tox
COCCNc1nc2c(c(=O)n(C)c(=O)n2C)n1Cc1cccc(C(F)(F)F)c1	-0.7	59.7*	2.6	-0.7	-5.6	59.1*
CCc1c(C)c(C#N)c2nc3ccccc3n2c1-n1nc(C)cc1C	-0.9	0.1	1.7	-20.1	1.2	-2.1
c1cncc(CSc2ccc(-c3cccs3)nn2)c1	0.0	46.0*	2.2	-50.4	11.3	5.8
O=C(CSc1nc2ccccc2c(=O)[nH]1)Nc1ccccc1O	.	.	.	.	-0.7	.
CCOC(=O)c1[nH]c(C)c(C(=O)Nc2ccc(C)c(Cl)c2)c1C	0.2	6.8	3.8	-11.6	1.6	1.6
O=C(NCCCN1CCCC1)c1ccc(CS(=O)(=O)c2ccc(Cl)cc2)o1	.	.	.	.	-4.0	.
Cc1ccc(C2c3c(-c4ccccc4O)n[nH]c3C(=O)N2Cc2ccncc2)cc1 (centres undefined)	-0.6	13.2	27.0*	-7.7	5.0	5.9
N#C/C(C(=O)NCCc1ccccc1)=C1/N=C(NC(=O)c2cccs2)c2ccccc21	48.7	9.8	11.7*	-4.4	0.2	4.3
CC(C)(C)c1ccc(-c2noc(CCC(=O)NCc3ccco3)n2)cc1	-1.6	26.1	3.8	68.2*	-1.4	-3.3
COC(CNC(=O)c1ccc2c(c1)ncn2C1CCCCCC1)OC	.	.	.	.	0.5	.
O=C1NC(=O)C(CC(=O)N(Cc2ccco2)C2(C(=O)NC3CCCC3)CCCCC2)N1 (centres undefined)	-1.2	4.5	1.9	-6.8	-6.5	0.8
COC(=O)c1ccc(/C=N/NC(=O)c2ccccc2Cl)cc1	-1.9	2.4	2.5	-32.9	3.2	-0.4
FC(F)Sc1ccc(NC2=NCCCCC2)cc1	.	.	.	.	4.7	.
CN1/C(=C\C=O)C(C)(C)c2ccccc21	-3.6	48.5*	7.1	10.1	3.9	39.4*
CCn1nc(C)c(C(=O)Nc2cc(Oc3ccc(Cl)cc3)cc([N+](=O)[O-])c2)c1C	2.7	0.7	29.5*	-2.1	-4.1	-2.4
Cc1nc(NC(=O)c2ccc(Cl)cc2)sc1-c1csc(Nc2cccc(F)c2)n1	5.5	9.2	39.9*	-66.7	3.2	0.4
CC(C(=O)NCCSCc1cccc(Cl)c1)N(c1ccccc1)S(C)(=O)=O (centres undefined)	.	.	.	.	-3.6	.
COc1cccc(C(=O)Oc2c(Br)cc(Br)cc2/C=N/NC(=O)c2cc(C)[nH]n2)c1	4.2	7.8	2.5	45.3*	40.8*	5.2
CCc1ccc(N2CC(O)(c3cccs3)[N+]3=C2SCCC3)cc1 (centres undefined)	-0.6	56.7*	2.3	1.3	-1.6	52.1*
CC1=C([N+](=O)[O-])C(c2cccc(Br)c2)C2=C(N1)c1ccccc1C2=O (centres undefined)	16.8	76.3*	11.5*	85.6*	77.1*	77.3*
Clc1ccc(-n2cc(-c3ccc(Br)cc3)[n+]3c2CCCCC3)cc1	0.7	60.5*	.	.	-3.1	54.8*
CCN(CC)S(=O)(=O)c1cc(NC(=O)Cn2ncc(Cl)c(Cl)c2=O)ccc1C	-1.2	-3.3	.	.	14.1	6.5
OC(c1cc(C(F)(F)F)nc2c(Cl)cc(Cl)cc12)C1CCCCN1 (centres undefined)	-3.0	0.0	.	.	0.3	2.8
Cc1cccnc1NC(=O)NC(=O)c1ccc(C(C)(C)C)s1	13.4	-0.2	.	.	-6.8	-3.1
CCOc1cc(S(=O)(=O)NCc2ccc3c(c2)OCO3)c(C)cc1C	.	6.2	1.5	4.8	4.2	2.7
SMILES	bCat nuc transl	BaF3 parental	MT stabilize HCS	APP 5UTR inh	IEC-6 cytotox	Ba/F3 V617F tox
CCCC[n+]1ccn(-c2nc3ccccc3nc2[N-]S(=O)(=O)c2cccs2)c1	-1.2	85.8*	.	.	18.3	98.2*
CCC(Oc1ccc(C)cc1)C(=O)Nc1ccccc1C(=O)N1CCOCC1 (centres undefined)	.	.	.	.	0.1	.
CCCCCCn1c(NCC)nc2c1c(=O)n(C)c(=O)n2C	-0.9	59.4*	6.1	1.9	16.3	54.0*
CC(C)CNS(=O)(=O)c1ccc(CCC(=O)NCc2ccncc2)cc1	-3.0	89.8*	1.0	-23.6	2.5	1.5
CCN(CC)c1ccc2cc(-c3nc4ccccc4[nH]3)c(=O)oc2c1	0.8	1.9	18.4	-185.2	4.6	-0.7
O=C(CCn1cnc(-c2ccccc2)c1-c1ccccc1)N/N=C/c1ccc(O)cc1	5.7	5.1	23.1*	-13.5	2.1	1.8
Cc1ccc(C)c(S(=O)(=O)N2CCN(Cc3ccc(O)c4ncccc34)CC2)c1	-3.5	0.9	5.1	56.3*	-1.3	21.2
Cc1ccc([N+](=O)[O-])cc1S(=O)(=O)n1ccnc1C	-0.3	2.5	1.6	13.9	-2.5	-2.9
COc1cccc2c(SCC(=O)N/N=C/c3ccc(O)c(O)c3)cc(C)nc12	-4.9	7.3	10.2*	-3.7	5.3	2.5
Cc1nn(C)c(C)c1CN(C)S(=O)(=O)c1ccc2ccccc2c1	-2.1	46.0*	2.5	47.3*	13.7	45.5*
CCCc1nnc(NC(=O)c2nc(S(=O)(=O)Cc3cccc(C)c3)ncc2Cl)s1	.	.	.	.	6.9	.
CCOC(=O)c1ccc(NC(=O)CN2CCN(C(=O)C3CCCO3)CC2)cc1 (centres undefined)	.	.	.	.	-1.8	.
COc1cccc(-c2ccc(NC(=O)C3CCCN(Cc4nccn4C)C3)cc2)c1 (centres undefined)	.	.	.	.	4.7	.
Cc1cc(/C=N/n2cnnc2)c(C)n1-c1ccc(Cl)cc1	3.9	4.6	3.0	-2.8	7.2	5.9
O=C(COc1ccccc1)NCC(=O)Nc1cccc(S(=O)(=O)NC2=NCCC2)c1	-3.0	4.2	2.3	-27.5	-9.3	-1.5
Cc1cc(N2CCCC2=O)cc(C)c1S(=O)(=O)NCCOc1ccc(C(C)(C)C)cc1	-0.7	36.5*	2.6	-7.8	-2.4	21.6
CCn1cc(C(=O)NC(C)C23CC4CC(CC(C4)C2)C3)cn1 (centres undefined)	0.6	6.1	2.4	10.4	-9.3	-2.1
COc1ccc(Cl)cc1NC(=O)COC(=O)CCCC1=NS(=O)(=O)c2ccccc2N1	.	.	.	.	2.2	.
CN(c1ccccc1)c1ccc(/C=C/[N+](=O)[O-])cc1	-2.2	6.2	2.9	53.7*	5.1	18.6
C/C(=N\NC(=O)C(c1ccccc1)c1ccccc1)c1ccc(O)cc1	.	.	.	.	-1.4	.
COc1ccc(S(=O)(=O)N2c3ccccc3OCC2c2ccccc2)cc1 (centres undefined)	1.2	2.8	23.3*	.	0.6	-0.9
COc1ccc2cc(-c3[nH]ncc3CN3CCCC3c3nonc3C)ccc2c1 (centres undefined)	2.1	11.5	10.7*	-40.2	4.6	-1.2
O=C(NCC1CCCO1)C1CCCN(S(=O)(=O)c2cc(Cl)ccc2Cl)C1 (centres undefined)	.	.	.	.	-4.0	.
Nc1cccc2c(=O)c3ccccc3[nH]c12	.	.	.	.	-2.9	.
CC(O)CNc1nc2c(c(=O)n(C)c(=O)n2C)n1Cc1cccc(C(F)(F)F)c1 (centres undefined)	0.1	3.9	3.2	-7.3	4.7	-1.5
C=CC[n+]1ccn(-c2nc3ccccc3nc2[N-]S(=O)(=O)c2cccs2)c1	-0.1	85.5*	.	.	-0.7	92.0*
O=C(/C=C/c1ccco1)Nc1nc(-c2ccccn2)cs1	-1.4	3.9	0.0	-14.5	5.5	0.6
c1ccc(-c2noc(CN3CCN(c4cnccn4)CC3)n2)cc1	3.0	-3.7	3.0	-9.4	4.7	-5.0
